Data: ChEMBL document CHEMBL3792374, “Discovery of a ring-opened derivative of 3-n-butylphthalide bearing NO/H2S-donating moieties as a potential anti-ischemic stroke agent” (Eur J Med Chem, 2016)
Calls of active or inactive are those of the source. The calls are words filed in the database; no cut-off is given here.

Key:
Rattus norvegicus [1] = test: (§1) Antioxidant activity in Sprague-Dawley rat brain tissue model of transient middle cerebral artery occlusion stroke model assessed as glutathione levels per mg of protein at 380 mg/kg administered via oral gavage for 7 days after ischemia onset measured 24 hrs after reperfusion by DTNB assay (reference value: 23.47 nmol); type: functional; conditions: in the assay text read “before ischemia onset” for “after ischemia onset”
Summary of the method: (§2)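 Male SD rats (280–320 g; n = 12 per group) were gavaged daily for 7 days, with 0.5% CMC-Na as vehicle. Two hours after the last dose they were anesthetized with chloral hydrate (300 mg/kg ip) and underwent 2 h MCAO followed by reperfusion. Brains were taken 24 h after reperfusion, rinsed in cold saline and stored at −70 °C. Protein was quantified, then GSH, SOD, GSH-Px and MDA were measured by kits. Mean ± SD, n = 6, ANOVA/Tukey.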

Rattus norvegicus [2] = test: as §1, with “malondialdehyde” for “glutathione”, “reperfusion” for “reperfusion by DTNB assay”, “1.46” for “23.47”; type: functional; conditions: in the assay text read “before ischemia onset” for “after ischemia onset”; summary of the method: as §2
Rattus norvegicus [3] = test: Antioxidant activity in Sprague-Dawley rat brain tissue model of transient middle cerebral artery occlusion stroke model assessed as increase in superoxide dismutase levels per mg of protein at 80 mg/kg […] measured 24 hrs after reperfusion by nitroblue tetrazolium assay relative to control; type: functional
Liver = test: Induction of hydrogen sulfide release in rat liver homogenate at 100 uM after 15 mins by microplate reader method (reference value: 1.03 to 1.21%); type: functional, tissue-based
Summary of the method: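 Compound was incubated at 37 °C for 0–90 min with fresh rat liver homogenate. The reaction was stopped with 1% zinc acetate and 10% trichloroacetic acid. N,N-dimethyl-p-phenylenediamine sulfate in 7.2 M HCl and FeCl3 in 1.2 M HCl were added, and absorbance was read at 670 nm after 10 min. Values were calculated against an NaHS standard curve as cumulative % conversion to H2S, n = 6.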

[4] = Induction of nitric oxide release in potassium phosphate buffer at pH 7.4 at 0.1 mM after 105 mins by Griess assay; type: physicochemical; conditions: pH 7.4, 1.75 h, 100 µM
Summary of the method: (§3)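 Compound (0.1 mM) in PBS pH 7.4 containing 2% DMSO and 5.0 mM L-cysteine was held at 37 °C for 15–300 min. Samples were taken every 15 min up to 120 min, then every 30 min. Each sample was reacted with Griess reagent for 10 min at 37 °C and absorbance read at 540 nm. Nitrite was quantified from a nitrite standard curve. Means reported; intra-group variation <10%.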

[5] = Induction of nitric oxide release in potassium phosphate buffer at pH 7.4 at 0.1 mM after 300 mins by Griess assay; type: physicochemical; conditions: pH 7.4, 5 h, 100 µM; summary of the method: as §3
Rattus norvegicus [6] = test: Neuroprotective activity in Sprague-Dawley rat model of transient middle cerebral artery occlusion stroke model assessed as neurological deficit at 80 mg/kg administered via oral gavage for 7 days after ischemia onset measured 24 hrs after middle cerebral artery occlusion by Longa's method; type: functional, organism-based; conditions: in the assay text read “before ischemia onset” for “after ischemia onset”
Summary of the method: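 Male SD rats (280–320 g) received daily gavage for 7 days, with 0.5% CMC-Na as vehicle. Two hours after the last dose they underwent 2 h MCAO with reperfusion under chloral hydrate anesthesia; core temperature was held at 37 °C. Neurological deficit was scored blinded by Longa's method 24 h after reperfusion, between 10 and 11 a.m. Kruskal–Wallis test followed by Mann–Whitney U test.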

Rattus norvegicus [7] = test: Antioxidant activity in Sprague-Dawley rat brain tissue model of transient middle cerebral artery occlusion stroke model assessed as increase in glutathione levels per mg of protein at 80 mg/kg […] measured 24 hrs after reperfusion by DTNB assay (reference value: 23.47 nmol); type: functional
[8] = Induction of nitric oxide release in potassium phosphate buffer at pH 7.4 at 0.1 mM after 90 mins by Griess assay; type: physicochemical; conditions: pH 7.4, 1.5 h, 100 µM; summary of the method: as §3
Rattus norvegicus [9] = test: Neuroprotective activity in Sprague-Dawley rat model of transient middle cerebral artery occlusion stroke model assessed as reduction in neurological deficit at 380 mg/kg […] measured 24 hrs after middle cerebral artery occlusion by Longa's method; type: functional, organism-based
[10] = Induction of nitric oxide release in potassium phosphate buffer at pH 7.4 at 0.1 mM after 60 mins by Griess assay; type: physicochemical; conditions: pH 7.4, 1 h, 100 µM; summary of the method: as §3
[11] = Induction of nitric oxide release in potassium phosphate buffer at pH 7.4 at 0.1 mM after 45 mins by Griess assay; type: physicochemical; conditions: pH 7.4, 0.75 h, 100 µM; summary of the method: as §3

CCCCC(OC(=O)CN1CCN(CCCCCOc2ccc(-c3cc(=S)ss3)cc2)CC1)c1ccccc1C(=O)Oc1ccc(/C=C/C(=O)OCCO[N+](=O)[O-])cc1OC (racemic)
Activity (Rattus norvegicus [1]): 28.05 nmol | Activity (Rattus norvegicus [2]): 0.86 nmol | Activity (Rattus norvegicus [3]): 23.07% | Activity (Liver): 2.83% | Activity [4]: 9.63 µM | Activity [5]: 10.57 µM | Activity (Rattus norvegicus [6]): inactive | Activity (Rattus norvegicus [7]): 25.22 nmol | Activity [8]: 9.14 µM | Activity (Rattus norvegicus [9]): Active | Activity [10]: 8.03 µM | Activity [11]: 6.89 µM
